Four compounds from ChEMBL document CHEMBL3351723, “New derivatives of lupane triterpenoids disturb breast cancer mitochondria and induce cell death” (Bioorg Med Chem, 2014) can be followed below.

The structures appear in SMILES notation.

Series [1] concerns Liver microsome. As to the kind of experiment: Effect on mitochondrial transmembrane potential in Wistar Han rat liver mitochondria energized with succinate assessed as mitochondrial transmembrane electropotential at 0.06 ug/mg of protein (reference value: 220.6 +/- 2.5 mV). The series is classed as functional.
Series [2] concerns Liver microsome. Put plainly: Effect on mitochondrial transmembrane potential in Wistar Han rat liver mitochondria energized with succinate assessed as mitochondrial transmembrane electropotential at 1.333 ug/mg of protein (reference value: 220.6 +/- 2.5 mV). The series is classed as functional. The method, boiled down: (§1)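 Isolated male Wistar rat liver mitochondria (1.5 mg protein) in 125 mM sucrose, 65 mM KCl, 5 mM KH2PO4, 2.5 mM MgCl2, 5 mM HEPES pH 7.4, 30°C, with 3 μM TPP+. Compound added for 1 min, then 10 mM succinate plus 3 μM rotenone. State 3 started with ADP (83.3 nmol/mg protein). ΔΨ read with a TPP+-selective electrode and calculated by the Kamo equation without binding correction.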

Series [3] concerns Liver microsome. As to the kind of experiment: Effect on mitochondrial transmembrane potential in Wistar Han rat liver mitochondria energized with succinate assessed as ADP depolarization at 0.067 ug/mg of protein (reference value: 34.6 +/- 1.9 mV). In kind it is functional.
Series [4] relates to Liver microsome. Put plainly: Effect on mitochondrial transmembrane potential in Wistar Han rat liver mitochondria energized with succinate assessed as ADP depolarization at 0.133 ug/mg of protein (reference value: 34.6 +/- 1.9 mV). The series is classed as functional.
The test system of series [5] is Liver microsome. Put plainly: Effect on mitochondrial transmembrane potential in Wistar Han rat liver mitochondria energized with succinate assessed as ADP depolarization at 0.333 ug/mg of protein (reference value: 34.6 +/- 1.9 mV). In kind it is functional.
Series [6] has as its system Liver microsome. Put plainly: Effect on mitochondrial transmembrane potential in Wistar Han rat liver mitochondria energized with succinate assessed as ADP depolarization at 1.333 ug/mg of protein (reference value: 34.6 +/- 1.9 mV). The series is classed as functional.
The subject of series [7] is Liver microsome. Put plainly: Effect on mitochondrial transmembrane potential in Wistar Han rat liver mitochondria energized with succinate assessed as time duration of lag phase at 0.067 ug/mg of protein (reference value: 46.7 +/- 3.9 sec). The series is classed as functional. The method in brief:
as §1

In series [8] the test system is Liver microsome. As to the kind of experiment: Effect on mitochondrial transmembrane potential in Wistar Han rat liver mitochondria energized with succinate assessed as time duration of lag phase at 0.133 ug/mg of protein Rvb = 46.7 +/- 3.9 sec). In kind it is functional. The method, boiled down: as §1
The subject of series [9] is Liver microsome. Put plainly: Effect on mitochondrial transmembrane potential in Wistar Han rat liver mitochondria energized with succinate assessed as time duration of lag phase at 0.667 ug/mg of protein Rvb = 46.7 +/- 3.9 sec). The series is classed as functional. The method in brief: as §1
The test system of series [10] is Liver microsome. Put plainly: Effect on mitochondrial transmembrane potential in Wistar Han rat liver mitochondria energized with succinate assessed as time duration of lag phase at 1.333 ug/mg of protein Rvb = 46.7 +/- 3.9 sec). In kind it is functional. The method in brief: as §1
Series [11] deals with Liver microsome. As to the kind of experiment: Effect on mitochondrial transmembrane potential in Wistar Han rat liver mitochondria energized with succinate assessed as mitochondrial transmembrane electropotential at 0.333 ug/mg of protein (reference value: 198.0 +/- 5.6 mV). In kind it is functional.
Series [12] relates to Liver microsome. As to the kind of experiment: Effect on mitochondrial transmembrane potential in Wistar Han rat liver mitochondria energized with succinate assessed as ADP depolarization at 0.333 ug/mg of protein (reference value: 23.9 +/- 3.3 mV). The series is classed as functional.
Series [13] relates to Liver microsome. Put plainly: Effect on mitochondrial transmembrane potential in Wistar Han rat liver mitochondria energized with succinate assessed as ADP depolarization at 0.667 ug/mg of protein (reference value: 23.9 +/- 3.3 mV). The series is classed as functional.
Series [14] concerns Liver microsome. As to the kind of experiment: Effect on mitochondrial transmembrane potential in Wistar Han rat liver mitochondria energized with succinate assessed as ADP depolarization at 1.333 ug/mg of protein (reference value: 23.9 +/- 3.3 mV). In kind it is functional.
Series [15] deals with Liver microsome. Put plainly: Effect on mitochondrial transmembrane potential in Wistar Han rat liver mitochondria energized with succinate assessed as time duration of lag phase at 0.067 ug/mg of protein (reference value: 40.5 +/- 4.5 sec). In kind it is functional. The method, boiled down:
as §1

For series [16], the system named is Liver microsome. Put plainly: Effect on mitochondrial transmembrane potential in Wistar Han rat liver mitochondria energized with succinate assessed as mitochondrial transmembrane electropotential at 0.667 ug/mg of protein (reference value: 204.2 +/- 5.6 mV). In kind it is functional.
Series [17] relates to Liver microsome. As to the kind of experiment: Effect on mitochondrial transmembrane potential in Wistar Han rat liver mitochondria energized with succinate assessed as ADP depolarization at 0.067 ug/mg of protein (reference value: 25.3 +/- 2.1 mV). The series is classed as functional.
In series [18] the test system is Liver microsome. Put plainly: Effect on mitochondrial transmembrane potential in Wistar Han rat liver mitochondria energized with succinate assessed as ADP depolarization at 1.333 ug/mg of protein (reference value: 25.3 +/- 2.1 mV). In kind it is functional.
Series [19] concerns Liver microsome. As to the kind of experiment: Effect on mitochondrial transmembrane potential in Wistar Han rat liver mitochondria energized with succinate assessed as time duration of lag phase at 0.333 ug/mg of protein (reference value: 33.0 +/- 4.6 sec). In kind it is functional. The method in brief: as §1
A further series has as its system BJ. As to the kind of experiment: Induction of apoptosis in human BJ cells assessed as distribution of mitochondrial polarization and morphology at 0.25 ug/ml after 6 hrs by confocal microscopy. The series is classed as cell-based. The method, boiled down:
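Cells were seeded on glass coverslips and left to attach for 24 h. They were then exposed to vehicle or 0.25 μg/ml compound for 6 h. For the last 30 min they were loaded with 100 nM TMRM in saline buffer with 15 mM glucose, and the probe was kept present during imaging. Mitochondrial polarization and morphology were imaged by fluorescence microscopy, and the TMRM fluorescence standard deviation was quantified. Four independent preparations, mean ± SEM.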

Series [20] concerns Liver microsome. As to the kind of experiment: Effect on mitochondrial transmembrane potential in Wistar Han rat liver mitochondria energized with succinate assessed as mitochondrial transmembrane electropotential at 0.06 ug/mg of protein (reference value: 216.0 +/- 7.4 mV). The series is classed as functional.
In series [21] the test system is Liver microsome. Put plainly: Effect on mitochondrial transmembrane potential in Wistar Han rat liver mitochondria energized with succinate assessed as mitochondrial transmembrane electropotential at 0.333 ug/mg of protein (reference value: 216.0 +/- 7.4 mV). The series is classed as functional.
Series [22] relates to Liver microsome. As to the kind of experiment: Effect on mitochondrial transmembrane potential in Wistar Han rat liver mitochondria energized with succinate assessed as ADP depolarization at 0.067 ug/mg of protein (reference value: 34.7 +/- 1.4 mV). The series is classed as functional.
For series [23], the system named is Liver microsome. Put plainly: Effect on mitochondrial transmembrane potential in Wistar Han rat liver mitochondria energized with succinate assessed as ADP depolarization at 0.133 ug/mg of protein (reference value: 34.7 +/- 1.4 mV). The series is classed as functional.
The subject of series [24] is Liver microsome. As to the kind of experiment: Effect on mitochondrial transmembrane potential in Wistar Han rat liver mitochondria energized with succinate assessed as ADP depolarization at 0.667 ug/mg of protein (reference value: 34.7 +/- 1.4 mV). In kind it is functional.
In series [25] the test system is Liver microsome. Put plainly: Effect on mitochondrial transmembrane potential in Wistar Han rat liver mitochondria energized with succinate assessed as ADP depolarization at 1.333 ug/mg of protein (reference value: 34.7 +/- 1.4 mV). In kind it is functional.
Series [26] concerns Liver microsome. As to the kind of experiment: Effect on mitochondrial transmembrane potential in Wistar Han rat liver mitochondria energized with succinate assessed as time duration of lag phase at 0.333 ug/mg of protein (reference value: 82.8 +/- 23.5 sec). The series is classed as functional. The method, boiled down:
as §1

`C=C(C)[C@@H]1CC[C@]2(COC(=O)C[N+](C)(C)C(C)C)CC[C@]3(C)[C@H](CC[C@@H]4[C@@]5(C)CC[C@H](OC(=O)C[N+](C)(C)C(C)C)C(C)(C)[C@@H]5CC[C@]43C)[C@@H]12.[Cl-].[Cl-]`: the Activity in the series on Liver microsome [1] turned out to be 217 mV; in the series with Liver microsome [2] it was 206 mV; in the series with Liver microsome [3], 31.5 mV; with Liver microsome [4], 30.3 mV; with Liver microsome [5] it was 28.8 mV; in the series on Liver microsome [6] it was 19.8 mV. In addition, the TIME with Liver microsome [7] worked out at 0.0139 h; with Liver microsome [8], 0.0137 h; in the series on Liver microsome [9], 0.0146 h; with Liver microsome [10], 0.0144 h.

As to `C=C(C)[C@@H]1CC[C@]2(COC(=O)C(CC)[n+]3ccc(N(C)C)cc3)CC[C@]3(C)[C@H](CC[C@@H]4[C@@]5(C)CC[C@H](OC(=O)C(CC)[n+]6ccc(N(C)C)cc6)C(C)(C)[C@@H]5CC[C@]43C)[C@@H]12` (some centres not stated), the Activity was 193 mV in the series with Liver microsome [11], 23.2 mV in the series on Liver microsome [12], 23 mV in the series with Liver microsome [13] and 21.8 mV in the series with Liver microsome [14]. Besides, in the series on Liver microsome [15], the TIME amounted to 0.0123 h.

As for `C=C(C)[C@@H]1CC[C@]2(COC(=O)CC[n+]3ccc(N(C)C)cc3)CC[C@]3(C)[C@H](CC[C@@H]4[C@@]5(C)CC[C@H](OC(=O)CC[n+]6ccc(N(C)C)cc6)C(C)(C)[C@@H]5CC[C@]43C)[C@@H]12.[Cl-].[Cl-]`, the Activity with Liver microsome [16] was 205 mV; with Liver microsome [17], 24.7 mV; in the series with Liver microsome [18] it was 20.3 mV; in the series with BJ, “Non-toxic”. In addition, in the series with Liver microsome [19], the TIME came to 0.00894 h.

On to `C=C(C)[C@@H]1CC[C@]2(COC(=O)C[n+]3ccc(N(C)C)cc3)CC[C@]3(C)[C@H](CC[C@@H]4[C@@]5(C)CC[C@H](OC(=O)C[n+]6ccc(N(C)C)cc6)C(C)(C)[C@@H]5CC[C@]43C)[C@@H]12.[Cl-].[Cl-]`, for which the Activity with Liver microsome [20] is 209 mV; in the series with Liver microsome [21] it was 208 mV; with Liver microsome [22] it was 28.4 mV; in the series with Liver microsome [23], 29.8 mV; in the series on Liver microsome [24], 28.6 mV; in the series with Liver microsome [25], 25.2 mV. In addition, the TIME in the series with Liver microsome [26] worked out at 0.0217 h.
